Measurements as given in ChEMBL document CHEMBL1123839, “5-Acyl-3-substituted-benzofuran-2(3H)-ones as potential antiinflammatory agents” (1987).

Tests used:
Type in all cases: functional
Cavia porcellus [1] = organism: Cavia porcellus; test: Tested for effect on the production of Lipoxygenase (LO) metabolite, 5,12-diHETE in guinea pig peritoneal polymorphonuclear neutrophils at 30 uM concentration
Summary of the method: (§1)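 Guinea pig peritoneal PMNs were incubated with [14C]arachidonic acid and stimulated with calcium ionophore A23187. Compounds were tested at 30 μM in 0.1 N NaOH–Krebs Ringer bicarbonate buffer. Radiolabeled cyclooxygenase and lipoxygenase products were identified by HPLC and GC-MS, separated by TLC and quantified by automatic scanning.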

Cavia porcellus [2] = organism: Cavia porcellus; test: Tested for effect on the production of Lipoxygenase (LO) metabolite, 5-HETE in guinea pig peritoneal polymorphonuclear neutrophils at 30 uM concentration; summary of the method: as §1
Cavia porcellus [3] = organism: Cavia porcellus; test: Tested for effect on the production of cyclooxygenase (COX) metabolite, PGE-2 (prostaglandin E2) of arachidonic acid in guinea pig peritoneal polymorphonuclear neutrophils at 30 uM concentration; summary of the method: as §1
Cavia porcellus [4] = organism: Cavia porcellus; test: Tested for effect on the production of cyclooxygenase (COX) metabolite, TXB2 of arachidonic acid in guinea pig peritoneal polymorphonuclear neutrophils at 30 uM concentration; summary of the method: as §1
Rattus norvegicus [5] = test: Antiinflammatory activity was assessed by the ability to improve the adjuvant induced arthritis in left secondary lesion in rats at oral doses, 33 mg/kg (volume change in the injected paw measured from day 9 to day 18)
Rattus norvegicus [6] = test: Antiinflammatory activity was assessed by the ability to improve the adjuvant induced arthritis in right primary lesion in rats at oral doses, 33 mg/kg (volume change in the injected paw measured from day 0 to day 8)
Summary of the method: (§2)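 Female Sprague–Dawley rats (150–170 g), six per group. Arthritis induced by subcutaneous plantar injection of 0.125 mg killed tubercle bacillus in liquid paraffin into the right hind paw. Dosing was 33 mg/kg orally, daily for 14 days, starting the day before adjuvant. Paw volumes were measured by mercury plethysmography every 2–3 days over 18 days. Primary lesion: right paw, days 0–8. Secondary lesions: right and left (uninjected) paws, days 9–18. Areas under the time-course curves were compared with controls by ANOVA.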

Rattus norvegicus [7] = test: Ability to improve the adjuvant induced arthritis in right secondary lesion in rats at oral doses, 33 mg/kg; summary of the method: as §2
Rattus norvegicus [8] = organism: Rattus norvegicus; test: Antiinflammatory activity was assessed improvement of adjuvant induced arthritis in rats, determined by joint mobility of the paw; set-up: concentration or dose not given beside the values
Summary of the method: (§3)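 Adjuvant arthritis was induced in female Sprague–Dawley rats (150–170 g, groups of six) by right-hind-paw plantar injection of killed tubercle bacillus in paraffin. Treatment was 33 mg/kg orally, daily for 14 days, starting the day before adjuvant. Joint involvement was scored as the angle through which the hind paws moved easily, given as percent change versus nontreated controls.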

Cavia porcellus [9] = organism: Cavia porcellus; test: Tested for effect on the production of cyclooxygenase (COX) metabolite, PGF2-alpha (prostaglandin F2-alpha) of arachidonic acid in guinea pig peritoneal polymorphonuclear neutrophils at 30 uM concentration; summary of the method: as §1
Rattus norvegicus [10] = test: Antiinflammatory activity was assessed by the ability to improve the adjuvant induced arthritis in left secondary lesion in rats at oral doses, 33 mg/kg (volume change in the uninjected paw measured from day 9 to day 18); summary of the method: as §2
Rattus norvegicus [11] = test: Antiinflammatory activity was assessed by the ability to improve the adjuvant induced arthritis rats was determined by joint mobility of the paw at oral doses, 33 mg/kg; summary of the method: as §3
Cavia porcellus [12] = organism: Cavia porcellus; test: Tested for effect on the production of Lipoxygenase (LO) metabolite, 5,12-diHETE in guinea pig peritoneal polymorphonuclear neutrophils at 30 uM concentration; ND = no data; summary of the method: as §1
Cavia porcellus [13] = organism: Cavia porcellus; test: Tested for effect on the production of Lipoxygenase (LOX) metabolite, 5-HETE in guinea pig peritoneal polymorphonuclear neutrophils at 30 uM concentration; summary of the method: as §1
Rattus norvegicus [14] = organism: Rattus norvegicus; test: Antiinflammatory activity was assessed by the ability to improve the adjuvant induced arthritis in left secondary lesion in rats (volume change in the […] to day 18)
Rattus norvegicus [15] = organism: Rattus norvegicus; test: Antiinflammatory activity was assessed by the ability to improve the adjuvant induced arthritis in right primary lesion in rats(volume change in the injected paw measured from day 0 to day 8); summary of the method: as §2
Rattus norvegicus [16] = organism: Rattus norvegicus; test: Antiinflammatory activity was assessed by the ability to improve the adjuvant induced arthritis in right secondary lesion in rats (volume change in the injected paw measured from day 9 to day 18); summary of the method: as §2

Row | SMILES | Reduction (Cavia porcellus [1]) [%] | Reduction (Cavia porcellus [2]) [%] | Reduction (Cavia porcellus [3]) [%] | Reduction (Cavia porcellus [4]) [%] | Reduction (Rattus norvegicus [5]) [%] | Reduction (Rattus norvegicus [6]) [%] | Reduction (Rattus norvegicus [7]) [%] | Reduction (Rattus norvegicus [8]) [%] | Reduction (Cavia porcellus [9]) [%] | Reduction (Rattus norvegicus [10]) [%] | Reduction (Rattus norvegicus [11]) [%] | Reduction (Cavia porcellus [12]) [%] | Reduction (Cavia porcellus [13]) [%] | Reduction (Rattus norvegicus [14]) [%] | Reduction (Rattus norvegicus [15]) [%] | Reduction (Rattus norvegicus [16]) [%]
1 | CC(C(=O)O)c1cc(C(=O)c2ccccc2)ccc1O (centres undefined) | -55 | -27 | 77 | 75 | 61 | 30 | 37 | 38 | 52 |  |  |  |  |  |  | 
2 | O=C(O)Cc1cc(C(=O)c2cccs2)ccc1O | -62 | -72 | 74 | 89 |  | 11 | 20 | 1 | 74 | 10 |  |  |  |  |  | 
3 | O=C1Oc2ccc(C(=O)c3cccs3)cc2/C1=C/c1ccccc1 | -10 | -18 | 81 | 92 | 76 | 21 | 48 |  | 60 |  | 46 |  |  |  |  | 
4 | C=CCOc1ccc(C(=O)c2cccs2)cc1C(C)C(=O)O (centres undefined) |  | -25 | 6 | 62 | 3 | 18 | -8 | -14 | 11 |  |  | -21 |  |  |  | 
5 | CC1C(=O)Oc2ccc(C(=O)c3cccs3)cc21 (centres undefined) | 39 | 37 | 61 | 67 | 48 | 31 | 40 | 31 | 15 |  |  |  |  |  |  | 
6 | NC1=NN(c2cccc(C(F)(F)F)c2)CC1 [BW-755C] | 40 |  | 79 | 90 |  |  |  |  | 82 |  |  |  | 45 |  |  | 
7 | COc1ccc2c(c1)c(CC(=O)O)c(C)n2C(=O)c1ccc(Cl)cc1 [INDOMETHACIN] | -81 | -12 | 84 | 91 |  |  |  | 91 | 70 |  |  |  |  | 77 | 37 | 56
